Results published in ChEMBL document CHEMBL4011602, “Xanthine oxidase inhibitory activity of nicotino/isonicotinohydrazides: A systematic approach from in vitro, in silico to in vivo studies” (Bioorg Med Chem, 2017).

Tests used:
[1] = target: T1, Xanthine dehydrogenase/oxidase (Bos taurus, UniProt P80457); experiment: Inhibition of bovine xanthine oxidase using xanthine as substrate preincubated for 10 mins followed by substrate addition measured for 15 mins by spectrophotometric method
Rattus norvegicus [2] = experiment: In vivo inhibition of xanthine oxidase in Wistar rat at 50 mg/kg, ip using 6-mercaptopurine as substrate after 6 hrs by UPLC method relative to control; assay type: functional
Rattus norvegicus [3] = experiment: In vivo inhibition of xanthine oxidase in Wistar rat assessed as peak area of 6-MP at 50 mg/kg, ip using 6-mercaptopurine as substrate after 6 hrs by UPLC method (reference value: 7.3 mAU); assay type: functional
[4] = target: T1, Xanthine dehydrogenase/oxidase; experiment: Competitive inhibition of bovine xanthine oxidase using varying levels of xanthine as substrate preincubated for 10 mins followed by substrate addition measured for 15 mins by Lineweaver-Burk plot/Dixon plot analysis
How it was run: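 Run like the inhibition assay: XO (0.003 units/well) in 50 mM phosphate buffer pH 7.4, inhibitor in 90% DMSO, preincubated 10 min at 30 °C. Varied inhibitor and xanthine concentrations (0.0375, 0.075, 0.15, 0.300 mM), absorbance change at 295 nm over 15 min.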

Rattus norvegicus [5] = experiment: In vivo inhibition of xanthine oxidase in Wistar rat assessed as retention time of 6-MP at 50 mg/kg, ip using 6-mercaptopurine as substrate after 6 hrs by UPLC method (reference value: 4.912 min); assay type: functional, organism-based
[6] = target: Xanthine dehydrogenase/oxidase (Bos taurus) (UniProt P80457)
Chain of Xanthine dehydrogenase/oxidase (Bos taurus) (P80457 whole entry, looked up): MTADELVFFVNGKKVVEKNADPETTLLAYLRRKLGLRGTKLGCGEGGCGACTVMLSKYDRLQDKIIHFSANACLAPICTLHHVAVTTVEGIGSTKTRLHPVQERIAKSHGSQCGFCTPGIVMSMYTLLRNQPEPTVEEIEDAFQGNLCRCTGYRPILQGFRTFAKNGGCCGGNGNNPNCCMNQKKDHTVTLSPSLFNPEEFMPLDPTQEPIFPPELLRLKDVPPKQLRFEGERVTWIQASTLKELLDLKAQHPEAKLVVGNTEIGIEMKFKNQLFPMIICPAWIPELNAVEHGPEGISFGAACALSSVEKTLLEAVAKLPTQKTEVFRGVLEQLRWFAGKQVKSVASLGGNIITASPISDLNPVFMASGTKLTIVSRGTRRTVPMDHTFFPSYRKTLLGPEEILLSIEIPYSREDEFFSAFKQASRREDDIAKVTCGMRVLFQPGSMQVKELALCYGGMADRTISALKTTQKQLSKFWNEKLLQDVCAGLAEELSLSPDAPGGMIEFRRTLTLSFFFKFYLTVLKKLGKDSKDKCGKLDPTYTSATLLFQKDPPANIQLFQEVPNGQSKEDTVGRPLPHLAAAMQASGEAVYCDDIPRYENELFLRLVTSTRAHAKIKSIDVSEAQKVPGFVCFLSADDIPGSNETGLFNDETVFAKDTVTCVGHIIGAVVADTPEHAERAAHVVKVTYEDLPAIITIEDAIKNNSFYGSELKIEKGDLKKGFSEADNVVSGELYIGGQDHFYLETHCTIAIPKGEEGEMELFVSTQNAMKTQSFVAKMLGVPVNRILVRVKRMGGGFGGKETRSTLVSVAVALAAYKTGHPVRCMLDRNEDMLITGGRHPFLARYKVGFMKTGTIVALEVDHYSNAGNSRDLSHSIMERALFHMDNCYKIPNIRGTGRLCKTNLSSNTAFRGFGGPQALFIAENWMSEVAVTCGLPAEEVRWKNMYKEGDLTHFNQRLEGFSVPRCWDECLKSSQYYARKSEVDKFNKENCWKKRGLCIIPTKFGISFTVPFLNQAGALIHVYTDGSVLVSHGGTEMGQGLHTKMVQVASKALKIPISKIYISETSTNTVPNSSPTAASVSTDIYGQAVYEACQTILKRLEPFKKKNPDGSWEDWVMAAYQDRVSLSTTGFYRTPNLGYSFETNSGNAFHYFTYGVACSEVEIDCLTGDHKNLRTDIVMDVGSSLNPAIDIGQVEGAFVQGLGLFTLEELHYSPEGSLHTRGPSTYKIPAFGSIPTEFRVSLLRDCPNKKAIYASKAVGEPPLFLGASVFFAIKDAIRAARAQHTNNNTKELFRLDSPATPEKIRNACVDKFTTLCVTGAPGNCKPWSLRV

T1 sequence (P80457 whole entry): as the sequence (P80457 whole entry, looked up) above

SMILES	IC50 [1]	IC50 ([1]; read-out: IC50) [µM]	other results
O=C(N/N=C/c1cccc(O)c1)c1cccnc1	Not Active		
O=C(N/N=C/c1cccc([N+](=O)[O-])c1)c1cccnc1		184	
O=C(N/N=C/c1ccc(Cl)cc1)c1cccnc1		195	
COc1ccc(/C=N/NC(=O)c2cccnc2)cc1OC	Not Active		
COc1cccc(O)c1/C=N/NC(=O)c1cccnc1	Not Active		
COc1ccc(/C=N/NC(=O)c2cccnc2)c(OC)c1OC	Not Active		
O=C(N/N=C/c1c(O)cc(O)cc1O)c1ccncc1		0.96	inhibition in vivo at 50 mg/kg (Rattus norvegicus [2]): 44%; Activity (Rattus norvegicus [3]): 73.5 mAU; Ki [4]: 0.82 µM; Retention time (Rattus norvegicus [5]): 4.92 min
O=C(N/N=C/c1ccc(Cl)cc1Cl)c1cccnc1	Not Active		
O=C(N/N=C/c1ccc([N+](=O)[O-])cc1)c1ccncc1 [N'-(4-NITROBENZYLIDENE)ISONICOTINOHYDRAZIDE]	Not Active		
O=C(N/N=C/c1ccc(O)c(O)c1)c1cccnc1		10	Activity (Rattus norvegicus [3]): 0.001 mAU; Ki [4]: 7.27 µM; Retention time (Rattus norvegicus [5]): 4.9 min
O=C(N/N=C/c1cccc(Cl)c1)c1cccnc1		205	
O=C(N/N=C/c1cc(O)cc(O)c1)c1cccnc1		161	
CN(C)c1ccc(/C=N/NC(=O)c2cccnc2)cc1	Not Active		
Cc1ccc(O)c(/C=N/NC(=O)c2cccnc2)c1	Not Active		
CSc1ccc(/C=N/NC(=O)c2cccnc2)cc1	Not Active		
Oc1ncnc2[nH]ncc12 [ALLOPURINOL]			inhibition in vivo at 50 mg/kg (Rattus norvegicus [2]): 100%; Activity (Rattus norvegicus [3]): 166.3 mAU; Retention time (Rattus norvegicus [5]): 4.93 min
COc1ccc(O)c(/C=N/NC(=O)c2cccnc2)c1	Not Active		
O=C(N/N=C/c1ccc(O)c(O)c1O)c1cccnc1	Not Active		
O=C(N/N=C/c1ccccc1)c1cccnc1 [NICOTINIC ACID BENZYLIDENE-HYDRAZIDE]		211	
O=C(N/N=C/c1ccc([N+](=O)[O-])cc1)c1cccnc1	Not Active		
O=C(N/N=C/c1ccccc1[N+](=O)[O-])c1cccnc1	Not Active		
COc1cccc(/C=N/NC(=O)c2cccnc2)c1O		175	
O=C(O)c1cccnc1 [NIACIN]			IC50 [6]: 518 µM
O=C(N/N=C/c1ccc(O)cc1)c1cccnc1		184	

More lines, main results first:

IC50 [1]	IC50 ([1]; read-out: IC50) [µM]	SMILES	other results
Not Active		O=C(N/N=C/c1ccc(Cl)cc1Cl)c1ccncc1	
Not Active		CCOc1ccc(/C=N/NC(=O)c2ccncc2)cc1O	
	206	O=C(N/N=C/c1cccc(Cl)c1)c1ccncc1 [N'-(3-CHLOROBENZYLIDENE)ISONICOTINOHYDRAZIDE]	
	330	CCOc1ccc(/C=N/NC(=O)c2ccncc2)cc1	
	242	CCOc1ccc(/C=N/NC(=O)c2cccnc2)cc1	
	264	CCOc1cccc(/C=N/NC(=O)c2cccnc2)c1O	
Not Active		O=C(N/N=C/c1cccc(O)c1)c1ccncc1	
Not Active		CCOc1ccccc1/C=N/NC(=O)c1ccncc1	
Not Active		O=C(N/N=C/c1ccc(O)cc1)c1ccncc1	
	12.4	O=C(N/N=C/c1ccc(O)c(O)c1)c1ccncc1	inhibition in vivo at 50 mg/kg (Rattus norvegicus [2]): 28%; Activity (Rattus norvegicus [3]): 47.4 mAU; Ki [4]: 15.5 µM; Retention time (Rattus norvegicus [5]): 4.95 min
Not Active		O=C(N/N=C/c1ccccc1F)c1ccncc1	
Not Active		COc1ccc(O)c(/C=N/NC(=O)c2ccncc2)c1	
Not Active		O=C(N/N=C/c1ccccc1[N+](=O)[O-])c1ccncc1	
Not Active		O=C(N/N=C/c1ccccc1)c1ccncc1 [N'-BENZYLIDENE ISONICOTINOHYDRAZIDE]	
Not Active		O=C(N/N=C/c1ccc(O)cc1O)c1ccncc1	
Not Active		CSc1ccc(/C=N/NC(=O)c2ccncc2)cc1	

IC50 [1]	IC50 ([1]; read-out: IC50) [µM]	SMILES	other results
	174	O=C(N/N=C/c1cccc([N+](=O)[O-])c1)c1ccncc1	
Not Active		CCOc1ccccc1/C=N/NC(=O)c1cccnc1	
Not Active		CN(C)c1ccc(/C=N/NC(=O)c2ccncc2)cc1 [N'-(4-DIMETHYLAMINOBENZYLIDENE)ISONICOTINOHYDRAZIDE]	
	54.8	CCOc1cccc(/C=N/NC(=O)c2ccncc2)c1O	Ki [4]: 51.3 µM
Not Active		O=C(N/N=C/c1cc([N+](=O)[O-])ccc1Cl)c1ccncc1	
	179	O=C(N/N=C/c1ccc(Cl)cc1)c1ccncc1	
	21.1	COc1cccc(/C=N/NC(=O)c2ccncc2)c1O	Ki [4]: 15 µM
	198	O=C(N/N=C/c1ccccc1Br)c1cccnc1	
Not Active		COc1ccc(/C=N/NC(=O)c2ccncc2)cc1O	
Not Active		O=C(N/N=C/c1ccccc1Cl)c1ccncc1	
	174	O=C(N/N=C/c1ccccc1F)c1cccnc1	
Not Active		CCOc1ccc(/C=N/NC(=O)c2ccncc2)cc1OCC	
Not Active		COc1ccc(/C=N/NC(=O)c2ccncc2)cc1OC [VERAZIDE]	
Not Active		COc1ccccc1/C=N/NC(=O)c1cccnc1	
Not Active		O=C(N/N=C/c1ccccc1O)c1ccncc1 [SALINAZID]	
	180	Cc1ccccc1/C=N/NC(=O)c1cccnc1	
